Measurements published in article PMC11684312 (Nature chemistry, 2024).

Columns and labels:
WT LIMK1-NanoLuc = WT LIMK1-NanoLuc (Homo sapiens, UniProt P53667); assay: LIMK1 NanoBRET target engagement assay, WT; format: cell-based; settings: HEK293T cells, 0.5 μM K-10 tracer, 3 h
In short: (§1)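 HEK293T cells in Opti-MEM without phenol red with 1% FBS (2x10^5 cells/mL) were transfected with WT or C349A LIMK1-NanoLuc plasmid (1 μg/mL) plus carrier DNA (9 μg/mL) for 20 h at 37 °C/5% CO2. K-10 tracer and test compound (diluted from 1000x DMSO stocks) were added for 3 h at 37 °C. Donor 450 nm and acceptor 610 nm were read after substrate/inhibitor (2 min, RT). Untransfected background was subtracted, mBU calculated, then normalized to DMSO. Triplicate wells.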

C349A LIMK1-NanoLuc = C349A LIMK1-NanoLuc (Homo sapiens, UniProt P53667, C349A); assay: LIMK1 NanoBRET target engagement assay, C349A; format: cell-based; settings: HEK293T cells, C349A-LIMK1 mutant, 3 h
In short: as §1

Chain of WT LIMK1-NanoLuc (P53667 whole entry): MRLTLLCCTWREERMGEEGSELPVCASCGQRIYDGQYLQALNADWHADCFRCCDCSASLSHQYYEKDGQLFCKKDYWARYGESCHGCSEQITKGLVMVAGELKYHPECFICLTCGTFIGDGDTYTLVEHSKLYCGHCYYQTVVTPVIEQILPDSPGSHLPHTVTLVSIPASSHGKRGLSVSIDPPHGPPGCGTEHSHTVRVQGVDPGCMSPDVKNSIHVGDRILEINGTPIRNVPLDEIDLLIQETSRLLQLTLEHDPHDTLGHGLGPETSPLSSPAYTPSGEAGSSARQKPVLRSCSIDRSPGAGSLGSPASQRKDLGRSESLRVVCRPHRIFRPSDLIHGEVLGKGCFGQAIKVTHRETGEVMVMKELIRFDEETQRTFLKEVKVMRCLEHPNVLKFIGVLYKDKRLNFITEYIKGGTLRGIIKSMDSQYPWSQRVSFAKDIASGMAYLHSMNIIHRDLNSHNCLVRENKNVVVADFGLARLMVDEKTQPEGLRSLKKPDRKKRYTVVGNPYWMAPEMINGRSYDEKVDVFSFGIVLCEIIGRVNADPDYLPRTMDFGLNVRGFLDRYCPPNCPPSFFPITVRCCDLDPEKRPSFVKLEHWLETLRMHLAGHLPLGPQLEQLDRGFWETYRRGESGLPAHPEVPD
Chain of C349A LIMK1-NanoLuc (P53667 whole entry C349A): as the sequence (P53667 whole entry) above, with C349A counted along it

COc1ccc(N(C(=O)Nc2c(C)cccc2C)c2cc(Nc3ccc(N4CCN(C)CC4)cc3)ncn2)c(OC)c1 [HG-9-91-01]
BRET signal (NanoBRET K-10 tracer) (WT LIMK1-NanoLuc): decreased NanoBRET signals
BRET signal (NanoBRET K-10 tracer) (C349A LIMK1-NanoLuc): decreased NanoBRET signals
